# Activity calls are given as the source filed them. The rule behind the calls is not given here.
# Assays:
# HCT-116 = test: Antiproliferative activity against human HCT116 cells harboring KRAS G13D mutant assessed as inhibition of cell viability after 96 hrs by Celltiter-Glo assay; type: functional, cell-based; conditions: HCT-116, 96 h
# A549 = test: Antiproliferative activity against human A549 cells harboring KRAS G12S mutant assessed as inhibition of cell viability after 96 hrs by Celltiter-Glo assay; type: functional, cell-based; conditions: A549, 96 h
# HL-60 = test: Antiproliferative activity against human HL60 cells harboring NRAS […] mutant assessed as inhibition of cell viability after 96 hrs by Celltiter-Glo assay; type: functional, cell-based; conditions: HL-60, 96 h
# [1] = Prodrug release in human HCT-116 cells assessed as increase in intracellular NO level at 100 uM measured after 2 hr by DAF-FM DA reagent based laser confocal scanning microscopy; conditions: hct-116, 2 h
# MDA-MB-231 [2] = test: Antiproliferative activity against human MDA-MB-231 cells harboring KRAS G13D/BRAF G464V mutant assessed as inhibition of cell viability after 96 hrs by Celltiter-Glo assay; type: functional, cell-based; conditions: MDA-MB-231, 96 h
# [3] = Antiproliferative activity against human A375 cells harboring BRAF V600E mutant assessed as inhibition of cell viability after 96 hrs by Celltiter-Glo assay; type: functional, cell-based, A375/R; conditions: A-375, 96 h
# [4] = target: T1, Dual specificity mitogen-activated protein kinase kinase; MEK1/2 (Homo sapiens) (UniProt P36507+Q02750); test: Inhibition of MEK in human MDA-MB-231 cells assessed as reduction in MEK phosphorylation at 1 to 10 uM incubated for 2 hrs by Western blot analysis; type: cell-based; conditions: dose 1-10 µM
# T1 sequence (P36507 whole entry, looked up): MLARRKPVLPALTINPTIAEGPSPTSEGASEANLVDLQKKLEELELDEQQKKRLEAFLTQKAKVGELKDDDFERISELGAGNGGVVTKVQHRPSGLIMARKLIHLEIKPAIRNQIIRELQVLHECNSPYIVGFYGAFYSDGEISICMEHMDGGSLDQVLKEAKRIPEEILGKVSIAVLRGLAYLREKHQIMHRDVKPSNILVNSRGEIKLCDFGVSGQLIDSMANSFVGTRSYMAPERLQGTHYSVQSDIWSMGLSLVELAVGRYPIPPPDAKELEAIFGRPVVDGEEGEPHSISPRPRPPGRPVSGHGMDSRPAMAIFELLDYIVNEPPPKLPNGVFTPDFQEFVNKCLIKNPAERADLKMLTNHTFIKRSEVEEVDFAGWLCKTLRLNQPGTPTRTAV
# T1 sequence (Q02750 whole entry, looked up): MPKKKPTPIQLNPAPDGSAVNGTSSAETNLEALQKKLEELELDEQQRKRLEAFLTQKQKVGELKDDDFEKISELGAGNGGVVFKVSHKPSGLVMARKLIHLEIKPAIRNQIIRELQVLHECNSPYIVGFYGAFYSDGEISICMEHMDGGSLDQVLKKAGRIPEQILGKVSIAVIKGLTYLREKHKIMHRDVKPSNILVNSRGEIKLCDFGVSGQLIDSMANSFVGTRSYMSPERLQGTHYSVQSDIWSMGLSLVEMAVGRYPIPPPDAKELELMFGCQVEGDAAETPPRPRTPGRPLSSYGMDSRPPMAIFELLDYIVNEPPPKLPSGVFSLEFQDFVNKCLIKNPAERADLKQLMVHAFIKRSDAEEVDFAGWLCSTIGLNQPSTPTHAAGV
# Procedure, shortened: (§1)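 MDA-MB-231 in RPMI-1640 with 10% FBS. Dose series at 1, 3 and 10 µM for 2 h or 24 h; time course at 1 µM or 10 µM over several time points. RIPA lysates with protease/phosphatase inhibitors, equal protein on 4-20% SDS-PAGE, PVDF transfer, 5% milk block. Probed overnight at 4 °C for pMEK, MEK, pERK and ERK, then HRP secondary.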
# MDA-MB-231 [5] = test: Induction of apoptosis in human MDA-MB-231 cells assessed as viable cells at 1 uM incubated for 24 hrs by AnnexinV-FITC and propidium iodide staining based flow cytometry (reference value: 90.962%); type: functional; conditions: read-out: Activity
# MDA-MB-231 [6] = test: Induction of apoptosis in human MDA-MB-231 cells assessed as early apoptotic cells at 1 uM incubated for 24 hrs by AnnexinV-FITC and propidium iodide staining based flow cytometry (reference value: 4.4%); type: functional
# L02 = test: Cytotoxicity against human HL7702 cells assessed as reduction in cell viability after 96 hrs by Celltiter-Glo assay; type: cell-based; conditions: L02, 96 h
# Procedure, shortened: (§2)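 Cells kept at 37 °C in humidified 5% CO2 with 10% FBS; Vero in DMEM, HL7702 in RPMI-1640. Compounds added to plated cells and incubated 96 h at 37 °C. Viability read by CellTiter-Glo reagent added directly to the wells. IC50 fitted from the readings.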
# MDA-MB-231 [7] = test: Induction of apoptosis in human MDA-MB-231 cells assessed as late apoptotic cells at 10 uM incubated for 24 hrs by AnnexinV-FITC and propidium iodide staining based flow cytometry (reference value: 3.54%); type: functional
# [8] = target: T1, Dual specificity mitogen-activated protein kinase kinase; MEK1/2 (Homo sapiens); test: Inhibition of MEK in human MDA-MB-231 cells assessed as reduction in ERK phosphorylation at 1 uM by Western blot analysis; type: cell-based; conditions: time 1-6 hrs, TDE = time-dependent effect; procedure, shortened: as §1
# [9] = target: T1, Dual specificity mitogen-activated protein kinase kinase; MEK1/2 (Homo sapiens); test: Inhibition of MEK in human MDA-MB-231 cells assessed as reduction in ERK phosphorylation at 1 to 10 uM incubated for 2 hrs by Western blot analysis; type: cell-based; conditions: dose 1-10 µM; procedure, shortened: as §1
# Vero = test: Cytotoxicity against African green monkey Vero cells assessed as reduction in cell viability after 96 hrs by Celltiter-Glo assay; type: cell-based; conditions: Chlorocebus sabaeus; procedure, shortened: as §2
# [10] = target: T1, Dual specificity mitogen-activated protein kinase kinase; MEK1/2 (Homo sapiens); test: Inhibition of MEK in human MDA-MB-231 cells assessed as reduction in MEK phosphorylation at 1 uM incubated for <=1 hr by Western blot analysis; type: cell-based; conditions: time hrs <=1; procedure, shortened: as §1
# [11] = target: T1, Dual specificity mitogen-activated protein kinase kinase; MEK1/2 (Homo sapiens); test: Inhibition of MEK in human MDA-MB-231 cells assessed as reduction in ERK phosphorylation incubated for 2 hrs by Western blot analysis; type: cell-based; conditions: dose 0.1-10 µM
# [12] = target: T1, Dual specificity mitogen-activated protein kinase kinase; MEK1/2 (Homo sapiens); test: Inhibition of MEK in human MDA-MB-231 cells assessed as reduction in MEK phosphorylation at 1 uM by Western blot analysis; type: cell-based; conditions: time 1-6 hrs, TDE = time-dependent effect; procedure, shortened: as §1
# MDA-MB-231 [13] = test: Induction of apoptosis in human MDA-MB-231 cells assessed as late apoptotic cells at 1 uM incubated for 24 hrs by AnnexinV-FITC and propidium iodide staining based flow cytometry (reference value: 3.54%); type: functional
# MDA-MB-231 [14] = test: Induction of apoptosis in human MDA-MB-231 cells assessed as early apoptotic cells at 10 uM incubated for 24 hrs by AnnexinV-FITC and propidium iodide staining based flow cytometry (reference value: 4.4%); type: functional
# MDA-MB-231 [15] = test: Induction of apoptosis in human MDA-MB-231 cells assessed as viable cells at 10 uM incubated for 24 hrs by AnnexinV-FITC and propidium iodide staining based flow cytometry (reference value: 90.962%); type: functional; conditions: read-out: Activity
# [16] = target: T1, Dual specificity mitogen-activated protein kinase kinase; MEK1/2 (Homo sapiens); test: Inhibition of MEK in human MDA-MB-231 cells assessed as reduction in ERK phosphorylation at 1 uM incubated for <=1 hr by Western blot analysis; type: cell-based; conditions: time hrs <=1; procedure, shortened: as §1
# MDA-MB-231 [17] = test: Induction of apoptosis in human MDA-MB-231 cells assessed as necrotic cells at 10 uM incubated for 24 hrs by AnnexinV-FITC and propidium iodide staining based flow cytometry (reference value: 1.084%); type: functional
# MDA-MB-231 [18] = test: Induction of apoptosis in human MDA-MB-231 cells assessed as necrotic cells at 1 uM incubated for 24 hrs by AnnexinV-FITC and propidium iodide staining based flow cytometry (reference value: 1.084%); type: functional
# [19] = target: T1, Dual specificity mitogen-activated protein kinase kinase; MEK1/2 (Homo sapiens); test: Inhibition of MEK in human MDA-MB-231 cells assessed as reduction in MEK phosphorylation incubated for 2 hrs by Western blot analysis; type: cell-based; conditions: dose 0.1-10 µM
# [20] = target: T1, Dual specificity mitogen-activated protein kinase kinase; MEK1/2 (Homo sapiens); test: Inhibition of MEK in human A549 cells assessed as reduction in ERK phosphorylation at 1 uM incubated for 2 hrs by Western blot analysis; type: cell-based
# Procedure, shortened: (§3)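 A549 cells in RPMI-1640 with 10% FBS, treated 2 h. Cells lysed in RIPA with protease/phosphatase inhibitors on ice for 20 min. Equal protein run on 4-20% SDS-PAGE and blotted to PVDF. Membranes blocked in 5% milk, then probed overnight at 4 °C with rabbit mAbs to pMEK, MEK, pERK and ERK, followed by HRP secondary. GAPDH used as loading control.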
# [21] = target: T1, Dual specificity mitogen-activated protein kinase kinase; MEK1/2 (Homo sapiens); test: Inhibition of MEK in human A549 cells assessed as reduction in MEK phosphorylation at 10 uM incubated for 2 hrs by Western blot analysis; type: cell-based; procedure, shortened: as §3
Structure (SMILES),IC50 (HCT-116),IC50 (A549),IC50 (HL-60),Drug metabolism [1],IC50 (MDA-MB-231 [2]),IC50 [3],other results
CCNS(=O)(=O)Nc1cccc(Cc2c(C)c3ccc(OCCOc4no[n+]([O-])c4S(=O)(=O)c4ccccc4)cc3oc2=O)c1F,720 nM,2570 nM,290 nM,Metabolite_Detected,180 nM,540 nM,–
COCCNS(=O)(=O)Nc1cccc(Cc2c(C)c3ccc(OCCOc4no[n+]([O-])c4S(=O)(=O)c4ccccc4)cc3oc2=O)c1F,710 nM,2270 nM,310 nM,Metabolite_Detected,380 nM,540 nM,–
CCNS(=O)(=O)Nc1cccc(Cc2c(C)c3ccc(OCCO)cc3oc2=O)c1F,5790 nM,> 5000 nM,150 nM,Metabolite_Notdetected,2480 nM,200 nM,–
CONS(=O)(=O)Nc1cccc(Cc2c(C)c3ccc(OCCO)cc3oc2=O)c1F,–,–,–,Metabolite_Notdetected,–,–,–
Cc1c(Cc2cccc(NS(=O)(=O)NC(C)C)c2F)c(=O)oc2cc(OCCO)ccc12,5090 nM,> 5000 nM,140 nM,Metabolite_Notdetected,2380 nM,150 nM,–
Cc1c(Cc2cccc(NS(=O)(=O)NCCC#N)c2F)c(=O)oc2cc(OCCO)ccc12,15400 nM,> 5000 nM,390 nM,Metabolite_Notdetected,5490 nM,650 nM,–
Cc1c(Cc2cccc(NS(=O)(=O)NCC(F)(F)F)c2F)c(=O)oc2cc(OCCOc3no[n+]([O-])c3S(=O)(=O)c3ccccc3)ccc12,610 nM,2510 nM,270 nM,Metabolite_Detected,130 nM,500 nM,–
Cc1c(Cc2cccc(NS(=O)(=O)NCC(F)(F)F)c2F)c(=O)oc2cc(OCCO)ccc12,10300 nM,> 5000 nM,780 nM,Metabolite_Notdetected,7720 nM,930 nM,–
CNS(=O)(=O)Nc1cccc(Cc2c(C)c3ccc(OCCCOc4no[n+]([O-])c4S(=O)(=O)c4ccccc4)cc3oc2=O)c1F,640 nM,1350 nM,–,Metabolite_Detected,34 nM,–,inhibition [4]: Active; viability at 1 µM (MDA-MB-231 [5]): 61.2%; Activity (MDA-MB-231 [6]): 22.6%; IC50 (L02): 5620 nM; Activity (MDA-MB-231 [7]): 6.87%; inhibition [8]: Tde; inhibition [9]: Active; IC50 (Vero): 21100 nM; inhibition [10]: Active; inhibition [11]: Dose-dependent effect; inhibition [12]: Tde; Activity (MDA-MB-231 [13]): 7.65%; Activity (MDA-MB-231 [14]): 24.7%; viability at 10 µM (MDA-MB-231 [15]): 53.7%; inhibition [16]: Active; Activity (MDA-MB-231 [17]): 14.729%; Activity (MDA-MB-231 [18]): 8.443%; inhibition [19]: Dose-dependent effect
Cc1c(Cc2cccc(NS(=O)(=O)NCCC#N)c2F)c(=O)oc2cc(OCCOc3no[n+]([O-])c3S(=O)(=O)c3ccccc3)ccc12,760 nM,2610 nM,640 nM,Metabolite_Detected,270 nM,660 nM,–
Cc1c(Cc2cccc(NS(=O)(=O)NC(C)C)c2F)c(=O)oc2cc(OCCOc3no[n+]([O-])c3S(=O)(=O)c3ccccc3)ccc12,1230 nM,2990 nM,550 nM,Metabolite_Detected,860 nM,970 nM,–
CNS(=O)(=O)Nc1cccc(Cc2c(C)c3ccc(OCCCCOc4no[n+]([O-])c4S(=O)(=O)c4ccccc4)cc3oc2=O)c1F,2780 nM,3490 nM,–,Metabolite_Detected,200 nM,–,IC50 (L02): 1930 nM; IC50 (Vero): 2980 nM
CNS(=O)(=O)Nc1cccc(Cc2c(C)c3ccc(OCCO)cc3oc2=O)c1F,3470 nM,> 5000 nM,100 nM,Metabolite_Notdetected,2190 nM,150 nM,–
COCCNS(=O)(=O)Nc1cccc(Cc2c(C)c3ccc(OCCO)cc3oc2=O)c1F,6500 nM,> 5000 nM,250 nM,Metabolite_Notdetected,2990 nM,360 nM,–
CCOC(=O)N1CCN(/[N+]([O-])=N/Oc2ccc([N+](=O)[O-])cc2[N+](=O)[O-])CC1,500 nM,690 nM,530 nM,Metabolite_Detected,2900 nM,1990 nM,IC50 (L02): 1990 nM; Activity (MDA-MB-231 [7]): 19.2%; IC50 (Vero): 1160 nM; Activity (MDA-MB-231 [14]): 27.1%; viability at 10 µM (MDA-MB-231 [15]): 51.2%; Activity (MDA-MB-231 [17]): 2.444%
CNS(=O)(=O)Nc1cccc(Cc2c(C)c3ccc(OCCCO)cc3oc2=O)c1F,5340 nM,> 5000 nM,–,Metabolite_Notdetected,1900 nM,–,–
CNS(=O)(=O)Nc1nccc(Cc2c(C)c3ccc(Oc4ncccn4)cc3oc2=O)c1F [AVUTOMETINIB],53 nM,1240 nM,6 nM,Metabolite_Notdetected,170 nM,17 nM,inhibition [4]: Active; viability at 1 µM (MDA-MB-231 [5]): 88.8%; Activity (MDA-MB-231 [6]): 8.45%; IC50 (L02): 17300 nM; Activity (MDA-MB-231 [7]): 2.37%; inhibition [9]: Active; IC50 (Vero): > 50000 nM; inhibition [20]: Active; Activity (MDA-MB-231 [13]): 1.92%; Activity (MDA-MB-231 [14]): 7.32%; inhibition [21]: Active; viability at 10 µM (MDA-MB-231 [15]): 89.7%; Activity (MDA-MB-231 [17]): 0.57%; Activity (MDA-MB-231 [18]): 0.87%
CNS(=O)(=O)Nc1cccc(Cc2c(C)c3ccc(OCCCCO)cc3oc2=O)c1F,7350 nM,> 5000 nM,–,Metabolite_Notdetected,3200 nM,–,–
CC(=O)Nc1cccc(-n2c(=O)n(C3CC3)c(=O)c3c(Nc4ccc(I)cc4F)n(C)c(=O)c(C)c32)c1 [TRAMETINIB],19 nM,460 nM,3 nM,–,18 nM,2.4 nM,–
CONS(=O)(=O)Nc1cccc(Cc2c(C)c3ccc(OCCOc4no[n+]([O-])c4S(=O)(=O)c4ccccc4)cc3oc2=O)c1F,1010 nM,3750 nM,5640 nM,Metabolite_Detected,310 nM,870 nM,–
